The nature of series [1]: Antioxidant activity assessed as DPPH radical scavenging activity after 30 mins under dark condition. The class given is functional. Put shortly: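 Serially diluted samples were run in replicates of four, and 200 μM DPPH (concentration as added) was added. MeOH served as the negative control and rutin (820 μM) as the positive control. A row without DPPH gave the background correction. Plates were held in the dark for 30 min, then read at 517 nm. IC50 was interpolated from % scavenging versus log concentration and reported as mean ± SD.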

A short description of series [2]: Antioxidant activity assessed as DPPH radical scavenging activity after 30 mins under dark condition relative to rutin. The class given is functional.
Series [3] in a line: Ultraviolet radiation absorbing capacity of the compound at 315 to 400 nm. In kind it is physicochemical. Conditions: 0.4 µM; call rule not given here.

Consider `O=c1cc(-c2cc(O)c(O)c(-c3c(O)cc(O)c4c(=O)cc(-c5ccc(O)c(O)c5)oc34)c2)oc2cc(O)cc(O)c12`, for which, in series [1], the IC50 came to 33.5 µM. For the same compound, the Activity in series [2] is 13%; in series [3], “Active”.
As for `O=C1CC(c2cc(O)c(O)c(-c3c(O)cc(O)c4c(=O)cc(-c5ccc(O)c(O)c5)oc34)c2)Oc2cc(O)cc(O)c21` (racemic), the half-maximal inhibitory concentration (IC50) in series [1] stood at 128 µM. The outcome in series [3] was Active.
Consider `O=Cc1ccc(O)cc1` [4-HYDROXYBENZALDEHYDE], for which the IC50 in series [1] came to 476000 µM. In addition, the result in series [3] was Active.
With `O=C(O)/C=C/c1ccc(O)cc1` [COUMARIC ACID], the half-maximal inhibitory concentration (IC50) in series [1] was determined as 29700 µM. In series [3], the result was Active.
Regarding `COc1cc(/C=C/C(=O)O)ccc1O` [FERULATE], in series [1], the half-maximal inhibitory concentration (IC50) was 75 µM. For the same compound, the result in series [3] was Active.
As to `C[C@@H]1O[C@@H](OC[C@H]2O[C@@H](Oc3c(-c4ccc(O)c(O)c4)oc4cc(O)cc(O)c4c3=O)[C@H](O)[C@@H](O)[C@@H]2O)[C@H](O)[C@H](O)[C@H]1O` [RUTIN], the IC50 in series [1] worked out at 38.6 µM.
With `COc1cc(C=O)ccc1O` [VANILLIN], the IC50 in series [1] turned out to be 14400 µM. Also, the outcome in series [3] was Active.

Source of the values: ChEMBL document CHEMBL4190302, “Antarctic Moss Biflavonoids Show High Antioxidant and Ultraviolet-Screening Activity” (J Nat Prod, 2017).
